Common to all, as to type: functional
In one assay the test system is P388. The experiment in a line: Cytotoxicity against mouse P388 cells after 48 hrs. The settings on record: P388, 48 h, read-out: ED50 (the source's name). The method in brief:
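Cultured murine P-388 leukemia cells were treated with compound for 48 h. The read-out is cell growth inhibition, and ED50 in µg/ml is the concentration producing 50% inhibition.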

A short description of assay [1]: Cytotoxicity against human UISO-BCA1 cells after 72 hrs. The settings on record: UISO-BCA1, 72 h, read-out: ED50 (the source's name). The method in brief: (§1)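 In vitro growth-inhibition assay with a 72 h compound exposure. ED50 in µg/ml is the concentration that inhibits cell growth by 50%.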
The nature of assay [2]: Cytotoxicity against human UISO-COL2 cells after 72 hrs. The settings on record: UISO-COL2, 72 h, read-out: ED50 (the source's name). The method in brief:
as §1

The nature of assay [3]: Cytotoxicity against human KB3 cells after 72 hrs. The settings on record: KB3, 72 h, read-out: ED50 (the source's name). A digest of the protocol: as §1
A short description of assay [4]: Cytotoxicity against human KBV1 cells after 72 hrs. To be noted: KB-V1, 72 h, read-out: ED50 (the source's name).
The test system of a further assay is HT-1080. Description: Cytotoxicity against human HT1080 cells after 72 hrs. The settings on record: HT-1080, 72 h, read-out: ED50 (the source's name). A digest of the protocol: as §1
Assay [5] can be described thus: Cytotoxicity against human UISO-MEL2 cells after 72 hrs. The settings on record: UISO-MEL2, 72 h, read-out: ED50 (the source's name). The method in brief:
as §1

Assay [6] in a line: Cytotoxicity against human UISO-LUC1 cells after 72 hrs. To be noted: UISO-LUC1, 72 h, read-out: ED50 (the source's name). A digest of the protocol:
as §1

SMILES strings stand for the structures. In brackets after ≈: the same amount, converted by molar mass.

Here are results for three molecules from ChEMBL document CHEMBL1158990, “New cytotoxic lupane lactones from Kokoona ochracea” (1991).

As for `CC1(C)C(=O)CC[C@]2(C)[C@H]3CC[C@H]4[C@@H]5[C@H]6[C@@H](C[C@]5(C)CC[C@@]4(C)[C@]3(C)CC[C@@H]12)OC(=O)[C@@]61CO1`, the EC50 was 7.8 µg/mL (≈ 16.6 µM) in the assay with P388; over 20 µg/mL in assay [1]; over 20 µg/mL in assay [2]; 5.2 µg/mL (≈ 11.1 µM) in assay [3]; over 20 µg/mL in assay [4]; over 20 µg/mL with HT-1080. In addition, the EC50 in assay [5] and in assay [6] was over 20 µg/mL in each case.

For the molecule `C=C1C(=O)O[C@@H]2C[C@]3(C)CC[C@]4(C)[C@H](CC[C@@H]5[C@@]6(C)CCC(=O)C(C)(C)[C@@H]6CC[C@]54C)[C@H]3[C@H]12` [OCHRACEOLIDE A], the EC50 in the assay with P388 is 0.26 µg/mL (≈ 0.574 µM); in assay [1], 10 µg/mL (≈ 22.1 µM); in assay [2] it was 6.8 µg/mL (≈ 15 µM); in assay [3], 2.7 µg/mL (≈ 5.96 µM); in assay [4], over 20 µg/mL; in the assay with HT-1080, 9.6 µg/mL (≈ 21.2 µM). Moreover, the EC50 amounted to 8.3 µg/mL (≈ 18.3 µM) in assay [5] and 12 µg/mL (≈ 26.5 µM) in assay [6].

In the case of `C=C1C(=O)O[C@@H]2C[C@]3(C)CC[C@]4(C)[C@@H](CC[C@@H]5[C@@]6(C)CCC(=O)C(C)(C)[C@@H]6C(=O)C[C@]54C)[C@@H]3[C@H]12` [OCHRACEOLIDE C], the EC50 was 0.53 µg/mL (≈ 1.14 µM) in the assay on P388; 4.5 µg/mL (≈ 9.64 µM) in assay [1]; 9.2 µg/mL (≈ 19.7 µM) in assay [2]; 5.5 µg/mL (≈ 11.8 µM) in assay [3]; over 20 µg/mL in assay [4]; 8.6 µg/mL (≈ 18.4 µM) in the assay with HT-1080. The EC50 was 8.3 µg/mL (≈ 17.8 µM) in assay [5] and 12 µg/mL (≈ 25.7 µM) in assay [6].
